Assay results taken from ChEMBL document CHEMBL4177753, “Structural Modification of Natural Product Ganomycin I Leading to Discovery of a α-Glucosidase and HMG-CoA Reductase Dual Inhibitor Improving Obesity and Metabolic Dysfunction in Vivo” (J Med Chem, 2018).
Activity calls are given as the source filed them. The rule behind the calls is not given here.

Columns and labels:
Mus musculus [1] = test: Toxicity in C57BL/6J mouse assessed as effect on behavior at 30 mg/kg administered daily via oral gavage for 3 months; assay type: organism-based; conditions: in vivo
Summary of the method: (§1)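 Long-term safety study in C57BL/6J mice, 20 male and 20 female, sorted by gender, blood glucose and body weight into four groups (n = 10 each). Treated groups of each sex got 30.0 mg/kg daily by oral gavage in soybean vehicle. Vehicle groups got an equal volume of soybean. Dosing ran three months, with behavior, survival, body weight, blood glucose, liver function and organ coefficients recorded.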

Mus musculus [2] = test: Toxicity in C57BL/6J mouse assessed as effect on plasma AST levels at 30 mg/kg administered daily via oral gavage for 3 months; assay type: organism-based; conditions: in vivo; summary of the method: as §1
[3] = Cmax in Sprague-Dawley rat at 2 mg/kg, po; assay type: ADME, organism-based; design: dose 2 mg/kg, route oral; conditions: in vivo
Summary of the method: (§2)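 Male Sprague-Dawley rats (n = 6, 0.21–0.23 kg), single oral dose 2.0 mg/kg. Orbital blood sampled 0–16 h into heparinized tubes. Plasma was protein-precipitated with methanol, with internal standard added. Quantified by UPLC-ESI(+)-QTOF-MS in SIM mode on a C18 column with a methanol/0.3% formic acid water gradient. Linear range 0.54–107 ng/ml.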

[4] = AUC (0 to infinity) in Sprague-Dawley rat at 2 mg/kg, po; assay type: ADME, organism-based; design: dose 2 mg/kg, route oral, time infinity; conditions: in vivo; summary of the method: as §2
Mus musculus [5] = test: Antiobesity activity in ob/ob mouse assessed as reduction in LEE index at 3 mg/kg administered daily via oral gavage for 31 days relative to vehicle-treated control; assay type: functional, organism-based
Summary of the method: (§3)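 Male ob/ob mice, n = 10 per group, grouped by blood glucose and body weight. Daily gavage at 0.3, 1.0 or 3.0 mg/kg in soybean vehicle, with soybean vehicle controls and C57BL/6J controls. Body weight, cumulative food intake, LEE index, fat mass and lean mass recorded. Mean ± SEM, one-way ANOVA with Tukey test.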

Mus musculus [6] = test: Antiobesity activity in ob/ob mouse assessed as change in lean mass at 3 mg/kg administered daily via oral gavage for 31 days; assay type: functional, organism-based; summary of the method: as §3
Mus musculus [7] = test: Hypoglycemic activity in ob/ob mouse assessed as decrease in fasting blood glucose levels administered daily via oral gavage for 28 days; assay type: functional, organism-based
Summary of the method: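 Male ob/ob mice, n = 10 per group, daily gavage at 0.3, 1.0 or 3.0 mg/kg in soybean vehicle. Fasting and free-diet blood glucose and HbA1c measured.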

Mus musculus [8] = test: Hypoglycemic activity in ob/ob mouse assessed as decrease in blood glucose AUC at 0.3 to 3 mg/kg administered daily via oral gavage for 25 days by OGTT; assay type: functional, organism-based
Summary of the method: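 Male ob/ob or high-fat-diet C57BL/6J mice dosed daily by gavage at 0.3–3.0 mg/kg. OGTT: glucose 2 g/kg orally after overnight fast. ITT: insulin 0.6 U/kg i.p. after 4 h fast. Glucometer readings at 0, 40, 80 and 120 min; AUC computed from the curves.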

Mus musculus [9] = test: Hypolipidemic activity in ob/ob mouse assessed as decrease in plasma LDL-C levels at 3 mg/kg administered daily via oral gavage for 31 days relative to vehicle-treated control; assay type: functional; design: scale not given: the % may be the effect or the level left
Mus musculus [10] = test: Hypolipidemic activity in ob/ob mouse assessed as decrease in size of adipocytes in white adipose tissue at 3 mg/kg administered daily via oral gavage for 31 days by hematoxylin-eosin staining-based microscopic method; assay type: functional, organism-based
Summary of the method: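 Male ob/ob mice dosed by gavage (soybean vehicle); liver and abdominal white adipose tissue fixed in 10% formaldehyde-PBS pH 7.4, paraffin-embedded, sectioned, stained with H&E, Oil Red O or sirius red, and examined by light microscopy.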

Mus musculus [11] = test: Hypolipidemic activity in C57BL/6J DIO mouse assessed as decrease in plasma free fatty acid levels at 0.3 to 3 mg/kg administered daily via oral gavage for 5 weeks; assay type: functional, organism-based
Summary of the method: (§4)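 High-fat-diet male C57BL/6J mice, n = 8 per group, daily gavage at 0.3–3.0 mg/kg in soybean vehicle for 5 weeks. Serum total cholesterol, triglycerides and free fatty acids measured.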

Mus musculus [12] = test: Hypolipidemic activity in C57BL/6J DIO mouse assessed as decrease in serum total cholesterol levels at 0.3 to 3 mg/kg administered daily via oral gavage for 5 weeks; assay type: functional, organism-based; summary of the method: as §4
Mus musculus [13] = test: Hypolipidemic activity in ob/ob mouse assessed as decrease in liver triglyceride levels at 0.3 to 3 mg/kg administered daily via oral gavage for 31 days; assay type: functional, organism-based
Mus musculus [14] = test: Hypolipidemic activity in ob/ob mouse assessed as decrease in serum AST levels at 0.3 to 3 mg/kg administered daily via oral gavage for 31 days; assay type: functional, organism-based
Mus musculus [15] = test: In vivo inhibition of alpha-glucosidase activity in ob/ob mouse assessed as accumulation of carbohydrate in lower part of small intestine at 3 mg/kg administered daily via oral gavage for 31 days; assay type: functional, organism-based
Prevotella = test: Decrease in Prevotella levels in cecum of ob/ob mouse at 3 mg/kg administered daily via oral gavage for 31 days by 16S rRNA gene high-throughput sequencing method; assay type: functional, organism-based
Summary of the method: (§5)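 Male ob/ob mice dosed daily by gavage at 1.0 or 3.0 mg/kg, compared with vehicle group. DNA extracted from about 150 mg caecum contents. 16S rRNA V3–V4 region amplified and sequenced on Illumina HiSeq PE250. Community compared by NMDS/MRPP; discriminant taxa identified by LEfSe.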

Fusobacterium = test: Decrease in Fusobacterium levels in cecum of ob/ob mouse at 3 mg/kg administered daily via oral gavage for 31 days by 16S rRNA gene high-throughput sequencing method; assay type: functional, organism-based; summary of the method: as §5
Alistipes = test: Decrease in Alistipes levels in cecum of ob/ob mouse at 3 mg/kg administered daily via oral gavage for 31 days by 16S rRNA gene high-throughput sequencing method; assay type: functional, organism-based; summary of the method: as §5
Mus musculus [16] = test: Reduction of plasma LPS levels in ob/ob mouse at 3 mg/kg administered daily via oral gavage for 31 days by ELISA relative to vehicle-treated control; assay type: functional; design: scale not given: the % may be the effect or the level left
Summary of the method: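 Male ob/ob mice treated daily by gavage (soybean vehicle); plasma LPS and TNF-α quantified by ELISA kits. For antibiotic groups, ob/ob mice first received an oral antibiotic cocktail (ampicillin 1 g/L, vancomycin, neomycin, gentamycin, erythromycin) for three weeks, then 3.0 mg/kg/day; n = 8 per group.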

Mus musculus [17] = test: Downregulation of Tnfa mRNA expression in ob/ob mouse ileum at 3 mg/kg administered daily via oral gavage for 31 days by RNA-seq analysis; assay type: functional, organism-based
Mus musculus [18] = test: Upregulation of Il10 mRNA expression in ob/ob mouse ileum at 3 mg/kg administered daily via oral gavage for 31 days by RNA-seq analysis; assay type: functional, organism-based
Mus musculus [19] = test: Upregulation of Muc-5 mRNA expression in ob/ob mouse ileum at 3 mg/kg administered daily via oral gavage for 31 days by RNA-seq analysis; assay type: functional, organism-based
Mus musculus [20] = test: Hypoglycemic activity in antibiotic-treated ob/ob mouse assessed as decrease in HbA1c levels at 3 mg/kg administered daily via oral gavage for 3 weeks; assay type: functional, organism-based
Summary of the method: (§6)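 Male ob/ob mice pretreated three weeks with ampicillin (1 g/L), vancomycin, neomycin, gentamycin and erythromycin. Groups of n = 8 given 3.0 mg/kg/day orally in soybean vehicle versus vehicle. Plasma and hepatic lipids, fasting glucose, OGTT (glucose 2 g/kg after overnight fast) and HbA1c measured.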

Mus musculus [21] = test: Hypolipidemic activity in antibiotic-treated ob/ob mouse assessed as decrease in hepatic free fatty acid levels at 3 mg/kg administered daily via oral gavage for 3 weeks; assay type: functional, organism-based; summary of the method: as §6
Mus musculus [22] = test: Antiobesity activity in ob/ob mouse assessed as cumulative food intake at 3 mg/kg administered daily via oral gavage for 25 days relative to vehicle-treated control

CC(C)=CCC/C(C)=C/CCC1=C[C@H](c2ccc(C(C)(C)C)cc2)OC1=O
Activity (Mus musculus [1]): Non-Toxic | Activity (Mus musculus [2]): Non-Toxic | Cmax [3]: 49.3 ng/mL | AUC(0-inf) [4]: 280 ng·h/mL | Activity (Mus musculus [5]): Active | Activity (Mus musculus [6]): inactive | Activity (Mus musculus [7]): Dose-dependent effect | Activity (Mus musculus [8]): Active | Activity (Mus musculus [9]): 51% | Activity (Mus musculus [10]): Active | Activity (Mus musculus [11]): Active | Activity (Mus musculus [12]): Active | Activity (Mus musculus [13]): Active | Activity (Mus musculus [14]): Active | inhibition (Mus musculus [15]): Active | Activity (Prevotella): Active | Activity (Fusobacterium): Active | Activity (Alistipes): Active | Activity (Mus musculus [16]): 40.9% | Activity (Mus musculus [17]): Active | Activity (Mus musculus [18]): Active | Activity (Mus musculus [19]): Active | Activity (Mus musculus [20]): inactive | Activity (Mus musculus [21]): inactive | Activity (Mus musculus [22]): 78%
